Sampled rows, rich in hits. Any-hit rate of the full collection: about 2.6%.
Rin1 Abl inh – inhibitors of human Rin1-Abl protein interaction; P00519+Q13671; TR-FRET Rin1/Abl binding, biochemical; inhibition, % at 7.35 µM; hit rate 0.4% among 360,000; AID 588664; in the data active means inhibition above about 5%, passing the limit was not always enough
SKN-1 inh – C. elegans SKN-1 inhibition. hit rate 0.49% among 360,000. AID 624304. inhibition, % at 21.8 µM. C. elegans VP596 Pgst-4::GFP/RFP ratio, acrylamide-induced, 24 h;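 active means interference check ratio from 0.5 to 1.5 plus GFP to RFP signal ratio inhibition reaching or exceeding a fixed threshold, cut at about 30% in these data, passing the limit was not always enough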
GRK2 aptamer HTS – human GRK2 inhibition via aptamer displacement | bead flow cytometry, FAM-aptamer displacement from GRK2 | inhibition of aptamer binding, % at 10 µM | hit rate 0.59% among 330,000;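 active means inhibition of aptamer binding above 40%, roughly 3 SD of noise, on plates passing a quality check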;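 further: median bead fluorescence of bound FAM aptamer so fluorescent compounds give negative values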
Target sequence (P25098 whole entry, looked up): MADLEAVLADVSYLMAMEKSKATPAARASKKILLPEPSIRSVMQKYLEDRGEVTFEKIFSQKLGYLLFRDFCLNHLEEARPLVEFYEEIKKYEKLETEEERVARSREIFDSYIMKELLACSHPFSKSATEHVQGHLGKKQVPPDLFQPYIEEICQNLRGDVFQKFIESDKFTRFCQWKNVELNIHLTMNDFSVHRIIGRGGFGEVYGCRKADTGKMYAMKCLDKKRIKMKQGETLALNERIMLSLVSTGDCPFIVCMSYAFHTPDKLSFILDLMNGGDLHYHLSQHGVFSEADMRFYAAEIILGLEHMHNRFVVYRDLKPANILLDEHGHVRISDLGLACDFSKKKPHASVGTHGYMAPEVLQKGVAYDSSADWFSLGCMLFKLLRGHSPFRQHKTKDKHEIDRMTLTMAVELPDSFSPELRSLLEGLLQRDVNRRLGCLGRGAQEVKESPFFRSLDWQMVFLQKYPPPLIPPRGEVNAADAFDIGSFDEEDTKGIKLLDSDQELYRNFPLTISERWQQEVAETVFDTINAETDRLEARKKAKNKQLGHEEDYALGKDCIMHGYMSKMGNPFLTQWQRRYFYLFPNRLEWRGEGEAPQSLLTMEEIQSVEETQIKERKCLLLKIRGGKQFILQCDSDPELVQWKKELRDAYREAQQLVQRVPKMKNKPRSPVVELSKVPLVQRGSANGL
Rce1 inhib – yeast Ras-converting enzyme inhibition. Q03530. yeast membranes, quenched prenylated peptide cleavage fluorescence. calls only. hit rate 0.27% among 290,000. AID 2563;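 active means fall in fluorescence gain of 50% or more versus controls, with final raw signal at or below 3038400; inconclusive means same 50% fall but final raw signal above 3038400; inactive means fall in fluorescence gain under 50%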;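 further: plate controls were neutral control wells for no effect and wells lacking membranes for full effect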
Myeloid diff MLP – myeloid differentiation induction. hit rate 1% among 360,000. ER-HoxA9 myeloid progenitors, lysozyme-GFP differentiation, flow cytometry. AID 624256. calls only at 10 µM;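 active means normalized GFP-positive differentiation at or above the plate's own cutoff, the solvent-only control mean plus 3 SD; inconclusive means no clear call, values can overlap the other calls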;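 further: cells exposed to compound for four days before flow analysis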
T cell modulator – T cell immune modulators affecting CD8 T cell-vesicle binding; response (vesicle binding), % at 7 µM; 2C CD8+ T cell-vesicle binding, flow cytometry; active compounds read low; hit rate 0.068% among 330,000;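 active means response, share of CD8 T cells binding vesicles, and their 90th percentile fluorescence all below set limits, cut at about 80% in these data, passing the limit was not always enough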;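 further: values below 100% mean blocked vesicle binding to the CD8+ T cells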
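Test system: purified 2C TCR transgenic mouse naive CD8+ T cells. Probe or stimulus: QL9-peptide-loaded Drosophila micro-vesicles bearing Ld, ICAM-1 and B7-1. Incubation: binding step 1.5 h, 37 °C, antibody labelling 20 min, ice. Measured by: flow cytometry of vesicle-bound cells.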
Myeloid diff – myeloid differentiation induction. shares compounds with Myeloid diff MLP. hit rate 2% among 2,300. AID 651706. calls only. ER-HoxA9 myeloid progenitors, GFP/Mac1 double-positive flow;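 active means share of green or green-and-red cells above 9 and 9% in run 1 or 4 and 3% in run 2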
GFP autofluor – counter-screen for myeloid differentiation promoters: compound fluorescence; shares compounds with Myeloid diff MLP; ER-HoxA9 myeloid progenitors, no estrogen, GFP autofluorescence flow cytometry; vehicle wells 0%, positive control 100%; fluorescence response, % (test concentration not listed); hit rate 7.4% among 2,300; AID 651707;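 active means over 5% cells positive for green fluorescent reporter, or over 2% positive for both it and APC stain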;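 further: range taken on the double positive population between DMSO and positive control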
An asterisk follows results filed as active.

Screening Cc1[nH]c(C)c(S(=O)(=O)N2CCCCC2C)c1C(=O)N1CCCC1 (centres undefined) returned Rin1 Abl inh 1, SKN-1 inh 11, GRK2 aptamer HTS 0, Rce1 inhib inactive, Myeloid diff MLP inactive and T cell modulator 389.
Screening CC(SCCc1ccccn1)C(=O)O (centres undefined) returned Rin1 Abl inh 4, SKN-1 inh 2, GRK2 aptamer HTS 2, Myeloid diff MLP inactive, T cell modulator 290, Myeloid diff inactive and GFP autofluor 0.
Screening COCc1nc2c([nH]1)c(=O)n(C)c(=O)n2CC(C)C returned Rin1 Abl inh -1, SKN-1 inh 8, GRK2 aptamer HTS 4, Myeloid diff MLP inactive and T cell modulator inactive.
`Cc1cc(/C=C2\SC(=S)N(C)C2=O)c(C)n1-c1cccc(O)c1` gave Rin1 Abl inh -3, SKN-1 inh 8, GRK2 aptamer HTS 7, Rce1 inhib inactive, Myeloid diff MLP active, T cell modulator 414, Myeloid diff inactive and GFP autofluor 5.
`COc1ccc2c(c1)C(CC(C)=O)N(c1ccc(-c3cnc(OC)nc3)cc1)C(c1ccsc1)=C2` (centres undefined) gave SKN-1 inh -1 and Myeloid diff MLP inactive.
For CC1=NN(c2ccccc2)C(=O)/C1=C\C=C\c1ccccc1 the results were Rin1 Abl inh -2, SKN-1 inh -5, GRK2 aptamer HTS 2, Rce1 inhib inactive, Myeloid diff MLP inactive and T cell modulator 819.
Screening C=CCC[C@@H](CCCCC)OC(=O)/C=C/[C@H](O)[C@@H](O)C[C@H](O)CC=C returned SKN-1 inh 32, Myeloid diff MLP active, Myeloid diff inactive and GFP autofluor 0.
O=C(O)c1cccc(COc2cccc3ccccc23)c1 was read as Rin1 Abl inh 2, SKN-1 inh 1, GRK2 aptamer HTS 2, Rce1 inhib inactive, Myeloid diff MLP inactive and T cell modulator 901.
CCN1C(=O)[C@H]2[C@H]3CN=C(SCC4CC4)N3[C@@](Cc3ccccc3)(C(=O)OC)[C@H]2C1=O was read as Rin1 Abl inh -5, SKN-1 inh -8, GRK2 aptamer HTS 0, Myeloid diff MLP inactive, Myeloid diff inactive and GFP autofluor 0.
Screening COc1cccc(CN2CC(C(=O)N3CCCCCC3)CCC2=O)c1 (centres undefined) returned Rin1 Abl inh 0, SKN-1 inh 17, GRK2 aptamer HTS 0, Myeloid diff MLP inactive and T cell modulator 520.
For COc1ccc(-c2ccc3oc(-c4ccc(OC)cc4)c(C#CCO)c3c2)cc1 the results were Rin1 Abl inh -7, SKN-1 inh 10, GRK2 aptamer HTS 1, Rce1 inhib inactive, Myeloid diff MLP active, T cell modulator 629, Myeloid diff inactive and GFP autofluor 0.
Screening CCOC(=O)c1ccccc1NC(=O)Cn1cnc2c(cnn2-c2ccccc2)c1=O returned Rin1 Abl inh 2, SKN-1 inh -1, GRK2 aptamer HTS 2, Rce1 inhib inactive, Myeloid diff MLP inactive, T cell modulator 556, Myeloid diff inactive and GFP autofluor 0.
C(=Nc1ccccc1)c1ccc[nH]1 was read as Rin1 Abl inh 4, SKN-1 inh 18 and Myeloid diff MLP inactive.
`COc1ccccc1C1CC(c2ccc(Br)cc2)=NN1C(=O)c1cccnc1` (centres undefined) gave Rin1 Abl inh -2, SKN-1 inh 9, GRK2 aptamer HTS 0, Rce1 inhib inactive, Myeloid diff MLP inactive, T cell modulator 295, Myeloid diff inactive and GFP autofluor 0.
For COc1ccc(-c2sc(Nc3ccccc3)n[n+]2-c2ccc(F)cc2)c(C)c1C the results were Rin1 Abl inh -2, SKN-1 inh 6, GRK2 aptamer HTS 0, Rce1 inhib inactive, Myeloid diff MLP inactive, T cell modulator inactive, Myeloid diff inactive and GFP autofluor 4.2*.
`CCOC(=O)c1cc(C(=O)OCC)c2cccc(C)n2c1=O` gave Rin1 Abl inh -1, SKN-1 inh -9, GRK2 aptamer HTS 2, Rce1 inhib inactive, Myeloid diff MLP active, T cell modulator 191, Myeloid diff inactive and GFP autofluor 0.
`CCOc1ccc(NS(=O)(=O)c2ccc(NC(=S)NC(=O)CC(C)C)cc2)cc1` gave Rin1 Abl inh -3, SKN-1 inh -25, GRK2 aptamer HTS 1, Rce1 inhib inactive, Myeloid diff MLP inactive, T cell modulator 307, Myeloid diff inactive and GFP autofluor 2.
CC1=NN(c2cc(Cl)c(S(=O)(=O)O)cc2Cl)C(=O)C1 was read as Rin1 Abl inh 4, SKN-1 inh 8 and Myeloid diff MLP inactive.
Screening C#CCOCCOCCOCCNc1nc(N2CCN(C(=O)CCCCCCCCCCNC(=O)[C@H]([C@@H](C)CC)n3cc(CCCCCN)nn3)CC2)nc(N2CCN(C(=O)CCCCCCCCCCNC(=O)[C@H]([C@@H](C)CC)n3cc(CCCCN=C(N)N)nn3)CC2)n1 returned Rin1 Abl inh 4, SKN-1 inh -1, GRK2 aptamer HTS 0, Myeloid diff MLP inactive and T cell modulator 534.
For Cc1ccc(C(=O)NC2CCCCCC2)cc1N1CCCC1=O the results were Rin1 Abl inh -1, SKN-1 inh 2, GRK2 aptamer HTS 2, Rce1 inhib inactive, Myeloid diff MLP inactive and T cell modulator 188.
Cc1ccc(C(=O)N2CCN(c3ncc(C(F)(F)F)cc3Cl)CC2)s1 was read as Rin1 Abl inh 1, SKN-1 inh -13, GRK2 aptamer HTS 3, Rce1 inhib inactive, Myeloid diff MLP inconclusive and T cell modulator 396.
Screening CCS(=O)(=O)N1N=C(c2cccc(NS(C)(=O)=O)c2)CC1c1ccccc1 (centres undefined) returned Rin1 Abl inh 0, SKN-1 inh 65, GRK2 aptamer HTS 36, Rce1 inhib inactive, Myeloid diff MLP active, T cell modulator 438, Myeloid diff inactive and GFP autofluor 97*.
`CCCCCSc1nncc(=O)[nH]1` gave Rin1 Abl inh -2, SKN-1 inh -11, GRK2 aptamer HTS 1, Rce1 inhib inactive, Myeloid diff MLP active, T cell modulator 317, Myeloid diff inactive and GFP autofluor 1.
O=S(=O)(c1ccccc1)N1N=C(c2ccc(Cl)cc2)CC1c1ccco1 (centres undefined) was read as Rin1 Abl inh 4, SKN-1 inh 15 and Myeloid diff MLP inactive.

Bioassay records from PubChem BioAssay.
